The test system of assay [1] is HepG2. Put plainly: Cell cycle arrest in human HepG2 cells assessed as accumulation at G2/M phase at 0.2 uM after 24 hrs by flow cytometry (reference value: 11.29%). The format is functional.
Assay [2] concerns HepG2. Put plainly: Cell cycle arrest in human HepG2 cells assessed as accumulation at G2/M phase at 0.5 uM after 24 hrs by flow cytometry (reference value: 11.29%). Type of assay: functional. In general terms: Flow cytometry measures light scatter and fluorescence of single cells or particles in a stream.
The test system of assay [3] is HepG2. Put plainly: Induction of apoptosis in human HepG2 cells assessed as viable cells at 0.2 uM after 24 hrs by annexin V/propidium iodide staining-based flow cytometry (reference value: 89.8%). Type of assay: functional. The settings on record: HepG2, 24 h, read-out: Activity.
Assay [4] concerns HepG2. Put plainly: Induction of apoptosis in human HepG2 cells assessed as necrotic cells at 0.5 uM after 24 hrs by annexin V/propidium iodide staining-based flow cytometry (reference value: 1.59%). The format is functional.
For assay [5], the system named is HepG2. As to the kind of experiment: Induction of apoptosis in human HepG2 cells assessed as late apoptotic cells at 1 uM after 24 hrs by annexin V/propidium iodide staining-based flow cytometry (reference value: 3.74%). The format is functional.
Assay [6] has as its system HepG2. Put plainly: Induction of apoptosis in human HepG2 cells assessed as necrotic cells at 0.2 uM after 48 hrs by annexin V/propidium iodide staining-based flow cytometry (reference value: 1.59%). The format is functional.
The subject of assay [7] is HepG2. Put plainly: Induction of apoptosis in human HepG2 cells assessed as late apoptotic cells at 1 uM after 48 hrs by annexin V/propidium iodide staining-based flow cytometry (reference value: 3.74%). Type of assay: functional.
Assay [8] deals with HUVEC. As to the kind of experiment: Antiproliferative activity against HUVEC after 48 hrs by MTT assay. Type of assay: cell-based. The settings on record: Homo sapiens. The method, boiled down: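 HUVECs isolated from umbilical cord veins and grown in EBM-2 with growth factors at 37 °C, 5% CO2. Log-phase cells at 40,000-50,000 cells/mL exposed to a compound dilution series for 48 h. MTT added for 3 h, formazan dissolved in DMSO, absorbance read at 570 nm. IC50 taken from percent growth versus untreated control.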
(Tetrazolium dyes change colour on reduction, which living cells bring about.)

Assay [9] concerns HUVEC. As to the kind of experiment: Antimigratory activity against HUVEC at 500 nM after 24 hrs by phase contrast microscopy. Type of assay: functional, cell-based. Conditions: Homo sapiens. The method, boiled down: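 HUVEC monolayers grown overnight in 6-well plates, scratched with pipet tips, washed twice with PBS, then given fresh EBM2 with vehicle or compound. Imaged by phase contrast at 0 and 24 h (100×). Migrated cells counted manually in 3 separate fields; mean ± SD from three fields.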

For assay [10], the system named is HCT-116. Put plainly: Antitumor activity against human HCT116 cells xenografted in Balb/c athymic nude mouse assessed as tumor growth inhibition at 20 mg/kg, ip administered daily after 42 days. Type of assay: functional. Conditions: HCT-116, ip, 1008 h, read-out: TGI. The essentials:
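Female Balb/C athymic nude mice, 5-6 weeks old, implanted s.c. in the right flank with HCT116 cells in 100 µL HBSS. Tumor volume (π/6 × L × W²) and body weight measured every 2 days. Inhibition = (1 − treated/control tumor weight) × 100%.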
Background: Xenograft models place foreign cells or tissue in a host animal.

A further assay relates to SK-OV-3. As to the kind of experiment: Antitumor activity against human SKOV3 cells xenografted in Balb/c athymic nude mouse assessed as tumor growth inhibition at 20 mg/kg, ip administered daily after 42 days. The format is functional. The settings on record: SK-OV-3, ip, 1008 h, read-out: TGI. The method, boiled down: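 Female Balb/C athymic nude mice, 5-6 weeks old, bearing s.c. right-flank SK-OV-3 xenografts implanted in HBSS. At about 100 mm3, groups of 6 given vehicle, 5-FU 10 mg/kg or compound 20 mg/kg i.p. daily. Tumors measured every 2 days (π/6 × L × W²); inhibition = (1 − treated/control tumor weight) × 100%.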

The subject of assay [11] is HCT-116. Put plainly: Antiproliferative activity against human HCT116 cells after 48 hrs by MTT assay. The format is functional, cell-based. The settings on record: HCT-116, 48 h. The method, boiled down: (§1)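 HCT116, HepG2, SMMC-7721, SK-OV-3 and A2780s grown in DMEM; A549 and MCF-7 in RPMI-1640; all with 10% FBS and penicillin/streptomycin at 37 °C, 5% CO2. Log-phase cells at 40,000-50,000 cells/mL treated with graded concentrations for 48 h. MTT 3 h, DMSO solubilization, A570. IC50 from percent growth versus untreated control; mean ± SEM of ≥3 independent dose-response experiments.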

The test system of assay [12] is HepG2. Put plainly: Antiproliferative activity against human HepG2 cells after 48 hrs by MTT assay. Conditions: HepG2, 48 h. Type of assay: functional, cell-based. The method, boiled down:
as §1

Another assay has as its system A549. Put plainly: Resistance ratio, ratio of IC50 for human taxol-resistant A549 cells to IC50 for human A549 cells. The format is functional. The essentials:
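MTT assay: log-phase cells at 40,000-50,000 cells/mL in RPMI-1640 with 10% FBS, exposed to graded concentrations for 48 h, then MTT 3 h, DMSO solubilization, absorbance at 570 nm. IC50 from growth versus untreated control, at least three independent experiments. Ratio = resistant-line IC50 / parental-line IC50.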

In the next assay the test system is MCF7. As to the kind of experiment: Antiproliferative activity against human MCF7 cells after 48 hrs by MTT assay. The format is functional, cell-based. Conditions: MCF7, 48 h. The method, boiled down:
as §1

The test system of another assay is NCI-H1975. As to the kind of experiment: Resistance ratio, ratio of IC50 for human gefitinib-resistant NCI-H1975 cells to IC50 for human HCC827 cells. The format is functional.
For assay [13], the system named is HCT-116. Put plainly: Cell cycle arrest in human HCT116 cells assessed as accumulation at G2/M phase at 1 uM after 24 hrs by flow cytometry (reference value: 20.36%). The format is functional.
Assay [14] deals with HCT-116. Put plainly: Induction of apoptosis in human HCT116 cells assessed as viable cells at 0.2 uM after 24 hrs by annexin V/propidium iodide staining-based flow cytometry (reference value: 92%). Type of assay: functional. Conditions: HCT-116, 24 h, read-out: Activity.
The subject of assay [15] is HCT-116. Put plainly: Induction of apoptosis in human HCT116 cells assessed as necrotic cells at 0.5 uM after 24 hrs by annexin V/propidium iodide staining-based flow cytometry (reference value: 3.49%). Type of assay: functional.
The test system of assay [16] is HCT-116. Put plainly: Induction of apoptosis in human HCT116 cells assessed as early apoptotic cells at 1 uM after 24 hrs by annexin V/propidium iodide staining-based flow cytometry (reference value: 2.83%). Type of assay: functional. The method, boiled down:
(§2)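 HCT116 cells treated with compound or DMSO for 24 or 48 h, trypsinized, washed twice in PBS and dual-stained with annexin-V and PI. Analysed by flow cytometry: early apoptotic cells scored as annexin-V+/PI−, late apoptotic cells as annexin-V+/PI+.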

For assay [17], the system named is HCT-116. Put plainly: Induction of apoptosis in human HCT116 cells assessed as necrotic cells at 1 uM after 24 hrs by annexin V/propidium iodide staining-based flow cytometry (reference value: 3.49%). Type of assay: functional.
For assay [18], the system named is HCT-116. As to the kind of experiment: Induction of apoptosis in human HCT116 cells assessed as early apoptotic cells at 0.2 uM after 48 hrs by annexin V/propidium iodide staining-based flow cytometry (reference value: 2.83%). The format is functional. The method, boiled down:
as §2

The subject of assay [19] is HCT-116. Put plainly: Induction of apoptosis in human HCT116 cells assessed as necrotic cells at 0.2 uM after 48 hrs by annexin V/propidium iodide staining-based flow cytometry (reference value: 3.49%). Type of assay: functional.
Assay [20] deals with HCT-116. Put plainly: Induction of apoptosis in human HCT116 cells assessed as viable cells at 0.2 uM after 48 hrs by annexin V/propidium iodide staining-based flow cytometry (reference value: 92%). The settings on record: HCT-116, 48 h, read-out: Activity. Type of assay: functional.

Data on one molecule can be found in ChEMBL document CHEMBL3596186, “Synthesis and biological evaluation of diarylthiazole derivatives as antimitotic and antivascular agents with potent antitumor activity” (Bioorg Med Chem, 2015).

Each structure is given as a SMILES string. Active and inactive are the calls of the source. The calls are words filed in the database; no cut-off is given here.

Regarding `CCOc1ccc(-c2nc(N)sc2-c2cc(OC)c(OC)c(OC)c2)cc1`, the Activity with HepG2 [1] turned out to be 19.56%; with HepG2 [2] it was 62.63%; with HepG2 [4] it was 0.81%; in the assay with HepG2 [5] it was 8.34%; in the assay with HepG2 [6], 0.79%; in the assay on HepG2 [7], 2.67%. In addition, the Activity is 9.22% with HCT-116 [13]; 3.5% in the assay with HCT-116 [15]; 17.6% in the assay with HCT-116 [16]; 3.15% in the assay on HCT-116 [17]; 40.2% in the assay on HCT-116 [18]; 5.36% with HCT-116 [19]. In addition, the viability at 0.2 µM in the assay on HepG2 [3] stood at 81.8%; in the assay on HCT-116 [14], 80.4%; in the assay on HCT-116 [20], 31.1%. Moreover, the 50% inhibitory concentration (IC50) in the assay on HUVEC [8] was 40.2 nM; in the assay with HCT-116 [11] it was 8.4 nM; with HepG2 [12] it was 26.4 nM; in the assay on MCF7, 100 nM. The result in the assay on HUVEC [9] was Active. The figures for the inhibition in vivo at 20 mg/kg in the assay on HCT-116 [10] and in the assay on SK-OV-3 were 49.5% and 49.6%, respectively. In addition, the “Ratio IC50” value turned out to be 0.51 with A549 and 2.24 in the assay on NCI-H1975.

By IC50 is commonly meant the concentration at which inhibition is half-maximal. A higher IC50 goes with a need for much substance.
